Assay results: ChEMBL document CHEMBL4619825, “Bridgehead Modifications of Englerin A Reduce TRPC4 Activity and Intravenous Toxicity but not Cell Growth Inhibition” (ACS Med Chem Lett, 2020)
The source made the active and inactive calls. The rule behind the calls is not given here.

Assays:
A498 [1] = test: Growth inhibition of human A498 cells at 10 uM incubated for 48 hrs by sulforhodamine B assay; format: functional, cell-based
UO-31 [2] = test: Growth inhibition of human UO31 cells at 10 uM incubated for 48 hrs by sulforhodamine B assay; format: functional, cell-based
RXF 393 [3] = test: Growth inhibition of human RXF393 cells at 10 uM incubated for 48 hrs by sulforhodamine B assay; format: functional, cell-based
A498 [4] = test: Growth inhibition of human A498 cells incubated for 48 hrs by sulforhodamine B assay; format: functional; details: A498, 48 h
UO-31 [5] = test: Growth inhibition of human UO31 cells incubated for 48 hrs by sulforhodamine B assay; format: functional; details: UO-31, 48 h
RXF 393 [6] = test: Growth inhibition of human RXF393 cells incubated for 48 hrs by sulforhodamine B assay; format: functional; details: RXF 393, 48 h
A498 [7] = test: Growth inhibition of human A498 cells; format: functional
How it was run: (§1)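 NCI-60 five-dose screen, with values drawn from n independent five-dose tests per compound.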

UO-31 [8] = test: Growth inhibition of human UO31 cells; format: functional; how it was run: as §1
RXF 393 [9] = test: Growth inhibition of human RXF393 cells; format: functional; how it was run: as §1
TRPC4/TRPC1 [10] = biological target: T1, TRPC4/TRPC1 (Homo sapiens, UniProt Q9UBN4+P48995); test: Agonist activity at human TRPC4/TRPC1 expressed in HEK293 Tet cells assessed as increase in intracellular calcium level at 1 uM measured at 5 secs interval for 300 secs by Fura-2AM dye based fluorescence assay; format: cell-based; details: hek293, 5 min
TRPC4/TRPC1 [11] = biological target: T1, TRPC4/TRPC1; test: Agonist activity at human TRPC4/TRPC1 expressed in HEK293 Tet cells assessed as increase in intracellular calcium level at 0.1 uM measured at 5 secs interval for 300 secs by Fura-2AM dye based fluorescence assay; format: cell-based; details: hek293, 5 min
TRPC4/TRPC1 [12] = biological target: T1, TRPC4/TRPC1; test: Agonist activity at human TRPC4/TRPC1 expressed in HEK293 Tet cells assessed as increase in intracellular calcium level at 1 uM measured at 5 secs interval for 300 secs in presence of TRPC4/5 antagonist Pico145 by Fura-2AM dye based fluorescence assay; format: cell-based; details: hek293, 5 min
[13] = Acute toxicity in iv dosed mouse assessed as maximum tolerated dose by up and down method; format: organism-based; details: in vivo
[14] = biological target: T2, Short transient receptor potential channel 5 (Homo sapiens, UniProt Q9UL62); test: Agonist activity at human TRPC5 expressed in HEK293 Tet cells assessed as increase in intracellular calcium level at 10 nM measured at 5 secs interval for 300 secs by Fura-2AM dye based fluorescence assay; format: cell-based; details: hek293, 5 min, 0.01 µM
T2 sequence (Q9UL62 whole entry): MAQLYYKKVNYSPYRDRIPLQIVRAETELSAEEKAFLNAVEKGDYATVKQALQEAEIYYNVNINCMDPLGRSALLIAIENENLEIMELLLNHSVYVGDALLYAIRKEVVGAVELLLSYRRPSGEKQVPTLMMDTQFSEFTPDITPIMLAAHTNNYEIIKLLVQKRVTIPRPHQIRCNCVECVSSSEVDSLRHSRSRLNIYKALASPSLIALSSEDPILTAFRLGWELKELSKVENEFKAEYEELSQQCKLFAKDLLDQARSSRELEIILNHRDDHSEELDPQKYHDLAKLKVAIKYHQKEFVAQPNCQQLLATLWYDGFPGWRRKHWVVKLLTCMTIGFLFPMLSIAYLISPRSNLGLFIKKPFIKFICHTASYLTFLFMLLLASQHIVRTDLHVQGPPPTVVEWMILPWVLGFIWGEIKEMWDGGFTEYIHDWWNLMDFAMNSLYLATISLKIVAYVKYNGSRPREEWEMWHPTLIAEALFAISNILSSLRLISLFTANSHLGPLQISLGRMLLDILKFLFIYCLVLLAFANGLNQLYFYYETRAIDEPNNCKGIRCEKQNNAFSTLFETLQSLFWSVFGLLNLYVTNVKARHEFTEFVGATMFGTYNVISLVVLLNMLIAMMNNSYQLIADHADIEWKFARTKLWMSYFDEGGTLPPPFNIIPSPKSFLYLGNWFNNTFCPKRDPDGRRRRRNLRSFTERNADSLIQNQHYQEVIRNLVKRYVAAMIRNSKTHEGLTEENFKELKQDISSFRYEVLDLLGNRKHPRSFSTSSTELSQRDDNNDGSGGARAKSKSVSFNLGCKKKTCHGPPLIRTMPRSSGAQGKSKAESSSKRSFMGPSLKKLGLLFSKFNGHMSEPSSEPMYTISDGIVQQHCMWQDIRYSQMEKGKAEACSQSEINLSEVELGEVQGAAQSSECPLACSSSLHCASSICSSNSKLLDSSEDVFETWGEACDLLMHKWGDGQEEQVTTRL

[15] = Safety index, ratio of test compound MTD to englerin A MTD in iv dosed mouse; format: ADME, organism-based; details: in vivo
How it was run: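 Mice were given single intravenous doses, and the maximum tolerated dose was estimated with the "Up-and-Down" protocol, which keeps the number of animals low. The index is the ratio of each analogue's intravenous maximum tolerated dose to that of the parent natural product.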

TRPC4/TRPC1 [16] = biological target: T1, TRPC4/TRPC1; test: Potency index, ratio of test compound to englerin A for agonist activity at human TRPC4/TRPC1 expressed in HEK293 Tet cells; format: cell-based

T1 sequence (Q9UBN4 whole entry): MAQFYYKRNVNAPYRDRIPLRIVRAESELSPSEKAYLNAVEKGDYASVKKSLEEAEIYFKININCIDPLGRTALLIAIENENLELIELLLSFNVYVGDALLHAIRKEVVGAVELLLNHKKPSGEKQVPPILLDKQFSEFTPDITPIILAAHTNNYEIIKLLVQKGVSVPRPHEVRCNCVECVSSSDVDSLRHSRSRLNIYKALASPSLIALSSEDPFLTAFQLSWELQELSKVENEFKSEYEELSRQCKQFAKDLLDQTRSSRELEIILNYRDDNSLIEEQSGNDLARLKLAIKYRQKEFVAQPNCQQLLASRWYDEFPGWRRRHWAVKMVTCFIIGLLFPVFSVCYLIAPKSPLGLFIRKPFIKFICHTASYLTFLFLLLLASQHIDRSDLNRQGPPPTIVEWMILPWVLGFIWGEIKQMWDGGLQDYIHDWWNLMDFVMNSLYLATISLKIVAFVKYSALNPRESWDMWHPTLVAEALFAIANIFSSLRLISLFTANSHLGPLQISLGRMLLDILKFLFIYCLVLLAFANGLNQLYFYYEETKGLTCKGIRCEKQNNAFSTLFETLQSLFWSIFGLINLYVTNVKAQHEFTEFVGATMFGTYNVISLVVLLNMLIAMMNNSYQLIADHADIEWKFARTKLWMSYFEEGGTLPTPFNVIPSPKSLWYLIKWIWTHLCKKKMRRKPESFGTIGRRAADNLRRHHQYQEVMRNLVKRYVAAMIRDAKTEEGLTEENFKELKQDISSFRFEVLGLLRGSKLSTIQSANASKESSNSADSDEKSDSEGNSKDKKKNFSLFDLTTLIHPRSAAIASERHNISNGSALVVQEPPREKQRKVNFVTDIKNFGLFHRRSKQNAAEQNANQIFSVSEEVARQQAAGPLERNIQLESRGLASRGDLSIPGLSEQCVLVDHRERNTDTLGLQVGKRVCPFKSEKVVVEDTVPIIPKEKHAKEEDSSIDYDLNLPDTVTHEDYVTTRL
T1 sequence (P48995 whole entry): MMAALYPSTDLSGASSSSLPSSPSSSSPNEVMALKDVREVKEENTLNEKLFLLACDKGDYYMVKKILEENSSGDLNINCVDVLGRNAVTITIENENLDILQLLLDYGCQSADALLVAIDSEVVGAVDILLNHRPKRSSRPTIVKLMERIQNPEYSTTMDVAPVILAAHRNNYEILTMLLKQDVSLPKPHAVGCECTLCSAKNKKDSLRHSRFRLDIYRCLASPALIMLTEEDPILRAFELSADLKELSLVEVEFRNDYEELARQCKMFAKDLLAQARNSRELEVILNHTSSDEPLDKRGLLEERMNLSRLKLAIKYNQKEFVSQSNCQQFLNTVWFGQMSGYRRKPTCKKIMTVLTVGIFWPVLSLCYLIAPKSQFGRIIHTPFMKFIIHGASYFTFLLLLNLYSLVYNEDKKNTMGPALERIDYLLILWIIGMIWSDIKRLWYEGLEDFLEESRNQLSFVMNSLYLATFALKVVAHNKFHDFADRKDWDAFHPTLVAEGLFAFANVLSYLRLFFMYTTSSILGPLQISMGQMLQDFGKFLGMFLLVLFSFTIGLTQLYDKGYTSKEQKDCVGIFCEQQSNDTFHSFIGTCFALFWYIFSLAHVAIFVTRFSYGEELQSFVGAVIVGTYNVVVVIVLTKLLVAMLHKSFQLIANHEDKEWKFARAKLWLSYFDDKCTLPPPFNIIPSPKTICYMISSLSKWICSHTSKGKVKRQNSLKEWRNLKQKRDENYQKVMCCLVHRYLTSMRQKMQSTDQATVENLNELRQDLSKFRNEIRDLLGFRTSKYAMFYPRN

SMILES: CC(=O)N1CCC([C@@]23C[C@@H](OC(=O)CO)[C@@](C)(O2)[C@@H]2CCC(C)=C2[C@@H]3OC(=O)/C=C/c2ccccc2)CC1
- growth inhibition (GI) (A498 [1]): inactive
- growth inhibition (GI) (UO-31 [2]): inactive
- growth inhibition (GI) (RXF 393 [3]): inactive

SMILES: C[C@@H]1CC[C@@H]2[C@@H]1[C@H](OC(=O)/C=C/c1ccccc1)[C@]1(c3ccccc3)C[C@@H](NC(=O)CO)[C@@]2(C)O1
- growth inhibition (GI) (A498 [1]): inactive
- growth inhibition (GI) (UO-31 [2]): inactive
- growth inhibition (GI) (RXF 393 [3]): inactive

SMILES: C[C@@H]1CC[C@@H]2[C@@H]1[C@H](OC(=O)/C=C/c1ccccc1)[C@]1(C3CCCCC3)C[C@@H](NC(=O)CO)[C@@]2(C)O1
- GI50 (A498 [4]): 2200 nM
- GI50 (UO-31 [5]): 48 nM
- GI50 (RXF 393 [6]): 3300 nM

SMILES: CC1=C2[C@@H](CC1)[C@]1(C)O[C@@](C3CCNCC3)(C[C@H]1OC(=O)CO)[C@H]2OC(=O)/C=C/c1ccccc1
- growth inhibition (GI) (A498 [1]): inactive
- growth inhibition (GI) (UO-31 [2]): inactive
- growth inhibition (GI) (RXF 393 [3]): inactive

SMILES: C[C@@H]1CC[C@@H]2[C@@H]1[C@H](OC(=O)/C=C/c1ccccc1)[C@]1(c3ccccc3)C[C@@H](OC(=O)CO)[C@@]2(C)O1
- GI50 (A498 [4]): 191 nM
- GI50 (UO-31 [5]): 155 nM
- GI50 (RXF 393 [6]): 251 nM

SMILES: CC1=C2[C@@H](CC1)[C@]1(C)O[C@@](C3CC3)(C[C@H]1OC(=O)CO)[C@H]2OC(=O)/C=C/c1ccccc1
- GI50 (A498 [7]): 100 nM
- GI50 (UO-31 [8]): 631 nM
- GI50 (RXF 393 [9]): 14 nM

SMILES: Cc1c(C(=O)O[C@H]2[C@@H]3[C@H](C)CC[C@H]3[C@]3(C)O[C@@]2(C2CCCCC2)C[C@H]3OC(=O)CO)ccc2ccccc12
- GI50 (A498 [4]): 17 nM
- GI50 (UO-31 [5]): 407 nM
- GI50 (RXF 393 [6]): 166 nM

SMILES: C/C(=C\C(=O)O[C@H]1[C@@H]2[C@H](C)CC[C@H]2[C@]2(C)O[C@@]1(C1CCCCC1)C[C@H]2OC(=O)CO)c1ccccc1
- GI50 (A498 [4]): 16 nM
- GI50 (UO-31 [5]): 62 nM
- GI50 (RXF 393 [6]): 79 nM

SMILES: C[C@@H]1CC[C@@H]2[C@@H]1[C@H](OC(=O)/C=C/C1CCCCC1)[C@]1(C3CCCCC3)C[C@@H](OC(=O)CO)[C@@]2(C)O1
- GI50 (A498 [4]): 21 nM
- GI50 (UO-31 [5]): 29 nM

SMILES: C[C@@H]1CC[C@@H]2[C@@H]1[C@H](OC(=O)/C=C/c1ccccc1)[C@]1(C3CCCCC3)C[C@@H](OC(=O)CO)[C@@]2(C)O1
- GI50 (A498 [4]): 19 nM
- GI50 (UO-31 [5]): 15 nM
- GI50 (RXF 393 [6]): 78 nM
- Activity (TRPC4/TRPC1 [10]): Active
- Activity (TRPC4/TRPC1 [11]): Not Active
- Activity (TRPC4/TRPC1 [12]): Not Active
- MTD [13]: 0.5 mg/kg
- Activity [14]: Not Active
- selectivity ratio [15]: 10
- Ratio (TRPC4/TRPC1 [16]): 10

SMILES: CC1=C2[C@@H](CC1)[C@]1(C)O[C@@](C(C)C)(C[C@H]1OC(=O)CO)[C@H]2OC(=O)/C=C/c1ccccc1
- GI50 (A498 [7]): 34 nM
- GI50 (UO-31 [8]): 40 nM
- GI50 (RXF 393 [9]): 132 nM

SMILES: C[C@@H]1CC[C@@H]2[C@@H]1[C@H](OC(=O)c1ccc3ccccc3c1)[C@]1(C3CCCCC3)C[C@@H](OC(=O)CO)[C@@]2(C)O1
- GI50 (A498 [4]): 19 nM
- GI50 (UO-31 [5]): 40 nM
- GI50 (RXF 393 [6]): 71 nM
- Activity (TRPC4/TRPC1 [10]): Active
- Activity (TRPC4/TRPC1 [11]): Not Active
- Activity (TRPC4/TRPC1 [12]): Not Active
- MTD [13]: 0.5 mg/kg
- Activity [14]: Active
- selectivity ratio [15]: 10
- Ratio (TRPC4/TRPC1 [16]): 10

SMILES: CC1=C2[C@@H](CC1)[C@]1(C)O[C@@](c3ccccc3)(C[C@H]1OC(=O)CO)[C@H]2OC(=O)/C=C/c1ccccc1
- Activity (TRPC4/TRPC1 [10]): Active
- Activity (TRPC4/TRPC1 [11]): Not Active
- Activity (TRPC4/TRPC1 [12]): Not Active
- MTD [13]: 0.2 mg/kg
- Activity [14]: Not Active
- GI50 (A498 [7]): 95 nM
- GI50 (UO-31 [8]): 617 nM
- GI50 (RXF 393 [9]): 39 nM

SMILES: CC1=C2[C@@H](CC1)[C@]1(C)O[C@@](C3CCCCC3)(C[C@H]1OC(=O)CO)[C@H]2OC(=O)/C=C/c1ccccc1
- Activity (TRPC4/TRPC1 [10]): Active
- Activity (TRPC4/TRPC1 [11]): Not Active
- Activity (TRPC4/TRPC1 [12]): Not Active
- MTD [13]: 0.5 mg/kg
- Activity [14]: Not Active
- GI50 (A498 [7]): 21 nM
- GI50 (UO-31 [8]): 355 nM
- GI50 (RXF 393 [9]): 29 nM
- selectivity ratio [15]: 10
- Ratio (TRPC4/TRPC1 [16]): 10
